Active and inactive are the calls of the source. No cut-off for these calls is given here.
Assays:
[1] = target: Serine/threonine-protein kinase mTOR (Homo sapiens) (UniProt P42345); experiment: Inhibition of mTOR-mediated 4E-BP1 phosphorylation on Thr 37/46 in human MDA-MB-231 cells at 0.1 to 1 uM after 30 mins by Western blotting; type: cell-based
In short: (§1)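 0.8 × 10^6 cells per well exposed for 30 min at 37 °C, 5% CO2, in DMEM/F12 with 5% FBS. Cells washed with cold DPBS and lysed in modified RIPA (pH 7.6) with protease and phosphatase inhibitors. 40 µg protein run on 4–20% SDS-PAGE and blotted. Phospho-site-specific primary antibodies at 1:1,000, HRP anti-rabbit IgG, chemiluminescence on film.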

[2] = target: Serine/threonine-protein kinase mTOR (Homo sapiens) (UniProt P42345); experiment: Inhibition of mTOR in human T47D cells assessed as eIF2alpha hyperphosphorylation on Ser 51 at 0.1 to 1 uM after 30 mins by Western blotting; type: cell-based; in short: as §1
MDA-MB-231 [3] = experiment: Reduction in ATP level in human MDA-MB-231 cells after 72 hrs by HPLC-UV analysis; type: functional, cell-based
In short: (§2)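 5 × 10^5 cells per well seeded in DMEM/F12 with 10% FBS. After 24 h, half the medium replaced with serum-free DMEM/F12 containing compound. After exposure, cells washed in cold DPBS and extracted with cold 0.4 M perchloric acid, then neutralized with K2CO3. ATP quantified by reversed-phase C18 HPLC-UV using 50 mM potassium phosphate pH 6.0/MeOH at 0.7 mL/min.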

[4] = target: Serine/threonine-protein kinase mTOR (Homo sapiens) (UniProt P42345); experiment: Inhibition of mTORC1-mediated eIF4E phosphorylation on Ser 209 in human T47D cells at 0.1 to 1 uM after 30 mins by Western blotting; type: cell-based; in short: as §1
[5] = target: Serine/threonine-protein kinase mTOR (Homo sapiens) (UniProt P42345); experiment: Inhibition of mTOR-mediated rpS6 phosphorylation on Ser 235/236 in human MDA-MB-231 cells at 0.1 to 1 uM after 30 mins by Western blotting; type: cell-based; in short: as §1
T47D [6] = experiment: Reduction in ATP level in human T47D cells after 48 hrs by HPLC-UV analysis; type: functional, cell-based; in short: as §2
[7] = target: Serine/threonine-protein kinase mTOR (Homo sapiens) (UniProt P42345); experiment: Inhibition of mTOR-mediated eIF4E phosphorylation on Ser 209 in human MDA-MB-231 cells at 0.1 to 1 uM after 30 mins by Western blotting; type: cell-based; in short: as §1
[8] = target: Serine/threonine-protein kinase mTOR (Homo sapiens) (UniProt P42345); experiment: Inhibition of mTOR in human MDA-MB-231 cells assessed as eIF2alpha hyperphosphorylation on Ser 51 at 0.1 to 1 uM after 30 mins by Western blotting; type: cell-based; in short: as §1
MDA-MB-231 [9] = experiment: Inhibition of cellular respiration in human MDA-MB-231 cells assessed as rate of oxygen consumption; type: functional, cell-based
In short: (§3)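 Whole-cell oxygen consumption measured with a Clarke-type oxygen electrode during a concentration-response series. Cells in serum-free DMEM/F12 medium at 30 °C.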

[10] = target: Serine/threonine-protein kinase mTOR (Homo sapiens) (UniProt P42345); experiment: Inhibition of mTOR-mediated 4E-BP1 phosphorylation on Thr 37/46 in human T47D cells at 0.1 to 1 uM after 30 mins by Western blotting; type: cell-based; in short: as §1
T47D [11] = experiment: Reduction in ATP level in human T47D cells at 0.01 to 0.1 uM after 72 hrs by HPLC-UV analysis; type: functional, cell-based; in short: as §2
[12] = target: Serine/threonine-protein kinase mTOR (Homo sapiens) (UniProt P42345); experiment: Inhibition of mTOR in human MDA-MB-231 cells assessed as eEF2 hyperphosphorylation on Ser 56 at 0.1 to 1 uM after 30 mins by Western blotting; type: cell-based; in short: as §1
MDA-MB-231 [13] = experiment: Reduction in ATP level in human MDA-MB-231 cells at 0.01 to 0.1 uM after 48 hrs by HPLC-UV analysis; type: functional, cell-based; in short: as §2
T47D [14] = experiment: Inhibition of cellular respiration in human T47D cells assessed as rate of oxygen consumption at 0.001 to 0.1 uM; type: functional, cell-based; in short: as §3
T47D [15] = experiment: Antiproliferative activity against human T47D cells assessed as cell viability at 0.01 to 0.1 uM after 72 hrs by SRB assay; type: functional
In short: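 T47D cells grown in DMEM/F12 with 10% FBS and penicillin/streptomycin, then exposed for 72 h in a parallel 96-well viability study. Cells fixed in the wells with no aspiration or wash, stained by sulforhodamine B, and read by OD. % inhibition = [1 − (OD treated/OD medium control)] × 100.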

T47D [16] = experiment: Reduction in ATP level in human T47D cells after 72 hrs by HPLC-UV analysis; type: functional, cell-based; in short: as §2
[17] = target: Serine/threonine-protein kinase mTOR (Homo sapiens) (UniProt P42345); experiment: Inhibition of mTORC1-mediated rpS6 phosphorylation on Ser 235/236 in human T47D cells at 0.1 to 1 uM after 30 mins by Western blotting; type: cell-based; in short: as §1
[18] = target: Serine/threonine-protein kinase mTOR (Homo sapiens) (UniProt P42345); experiment: Inhibition of mTOR in human T47D cells assessed as eEF2 hyperphosphorylation on Ser 56 at 0.1 to 1 uM after 30 mins by Western blotting; type: cell-based; in short: as §1
T47D [19] = experiment: Inhibition of HIF1beta protein accumulation under hypoxic condition in human T47D cells at 3 uM after 4 hrs by Western blot analysis; type: functional, cell-based
[20] = target: T1, Hypoxia inducible factors; HIF-1-alpha, HIF-2-alpha (Homo sapiens, UniProt Q16665+Q99814); experiment: Inhibition of HIF1-mediated induction of secreted VEGF protein in hypoxia-stimulated human T47D cells at 3 uM after 16 hrs by ELISA; type: cell-based
[21] = target: T1, Hypoxia inducible factors; HIF-1-alpha, HIF-2-alpha; experiment: Inhibition of HIF1-mediated induction of Glut-1 mRNA expression in hypoxia-stimulated human T47D cells at 0.3 to 3 uM after 16 hrs by RT-PCR analysis; type: cell-based
[22] = target: T1, Hypoxia inducible factors; HIF-1-alpha, HIF-2-alpha; experiment: Inhibition of HIF1-mediated induction of Glut-1 mRNA expression in human T47D cells at 3 uM after 16 hrs by RT-PCR analysis under normoxic condition; type: cell-based
T47D [23] = experiment: Inhibition of 1, 10-phenanthroline-induced HIF1alpha protein accumulation in human T47D cells at 3 uM after 4 hrs by Western blot analysis; type: functional, cell-based
[24] = target: T1, Hypoxia inducible factors; HIF-1-alpha, HIF-2-alpha; experiment: Inhibition of 1, 10-phenanthroline-induced HIF1 activation in human T47D cells after 16 hrs by HRE3-TK-luciferase reporter gene assay; type: cell-based
T47D [25] = experiment: Inhibition of cellular respiration in human T47D cell at 0.03 to 1 uM by oxygen consumption assay; type: functional, cell-based
In short: (§4)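 Oxygen consumption of intact T47D cells measured with a Clark-type electrode, in serum-free DMEM/F12 at 30 °C.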

[26] = target: T1, Hypoxia inducible factors; HIF-1-alpha, HIF-2-alpha; experiment: Inhibition of HIF1-mediated induction of VEGF mRNA expression in hypoxia-stimulated human T47D cells at 0.3 to 3 uM after 16 hrs by RT-PCR analysis; type: cell-based
[27] = target: T1, Hypoxia inducible factors; HIF-1-alpha, HIF-2-alpha; experiment: Inhibition of HIF1-mediated induction of cellular VEGF protein in hypoxia-stimulated human T47D cells at 0.3 uM after 16 hrs by ELISA; type: cell-based
[28] = target: T1, Hypoxia inducible factors; HIF-1-alpha, HIF-2-alpha; experiment: Inhibition of HIF1-mediated induction of secreted VEGF protein in human T47D cells at 3 uM after 16 hrs by ELISA under normoxic condition; type: cell-based
T47D [29] = experiment: Inhibition of 1, 10-phenanthroline-induced HIF1beta protein accumulation in human T47D cells at 3 uM after 4 hrs by Western blot analysis; type: functional, cell-based
MDA-MB-231 [30] = experiment: Antiproliferative activity against human MDA-MB-231 cells assessed as cell viability by SRB assay; type: functional, cell-based
In short: (§5)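 Cells grown in DMEM/F12 with 10% FBS, penicillin and streptomycin; 96-well viability assay, 2-day or 6-day exposure, with medium (5% FBS) and compound renewed after 3 days in the 6-day study. Read by optical density; % inhibition = [1 − (ODtreated/ODcontrol)] × 100 versus medium control.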

T47D [31] = experiment: Inhibition of cellular respiration in human T47D cells at 1 uM by oxygen consumption assay; type: functional; in short: as §4
[32] = target: T1, Hypoxia inducible factors; HIF-1-alpha, HIF-2-alpha; experiment: Inhibition of hypoxia-induced HIF1 activation in human T47D cells after 16 hrs by HRE3-TK-luciferase reporter gene assay; type: cell-based
In short: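 T47D cells carrying the pHRE3-TK-Luc reporter, grown in DMEM/F12 with 10% FBS; HIF-1 induced by hypoxia (1% O2). Activity reported as % inhibition of the induced control, calculated as [1 − (treated/control)] × 100.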

[33] = target: T1, Hypoxia inducible factors; HIF-1-alpha, HIF-2-alpha; experiment: Inhibition of HIF1-mediated induction of VEGF mRNA expression in human T47D cells at 3 uM after 16 hrs by RT-PCR analysis under normoxic condition; type: cell-based
PC-3 = experiment: Antiproliferative activity against human PC3 cells assessed as cell viability by SRB assay; type: functional, cell-based; in short: as §5
T47D [34] = experiment: Ratio of IC50 for 1, 10-phenanthroline-induced HIF1 activation in human T47D cells to IC50 for hypoxia-induced HIF1 activation in human T47D cells; type: cell-based
[35] = target: T1, Hypoxia inducible factors; HIF-1-alpha, HIF-2-alpha; experiment: Inhibition of HIF1-mediated induction of cellular VEGF protein in human T47D cells at 3 uM after 16 hrs by ELISA under normoxic condition; type: cell-based
T47D [36] = experiment: Inhibition of HIF1alpha protein accumulation under hypoxic condition in human T47D cells at 3 uM after 4 hrs by Western blot analysis; type: functional, cell-based
T47D [37] = experiment: Antiproliferative activity against human T47D cells assessed as cell viability by SRB assay; type: functional, cell-based; in short: as §5
[38] = target: T1, Hypoxia inducible factors; HIF-1-alpha, HIF-2-alpha; experiment: Inhibition of HIF1-mediated induction of cellular VEGF protein in hypoxia-stimulated human T47D cells at 3 uM after 16 hrs by ELISA; type: cell-based
[39] = target: T1, Hypoxia inducible factors; HIF-1-alpha, HIF-2-alpha; experiment: Inhibition of HIF1-mediated induction of secreted VEGF protein in hypoxia-stimulated human T47D cells at 0.3 uM after 16 hrs by ELISA; type: cell-based

SMILES: C=C(C)[C@H]1Cc2c(ccc3c2O[C@@H]2COc4cc(OC)c(OC)cc4[C@@H]2C3=O)O1 [ROTENONE]
- inhibition [1]: inactive
- inhibition [2]: Active
- Activity (MDA-MB-231 [3]): Dose-dependent effect
- inhibition [4]: inactive
- inhibition [5]: inactive
- Activity (T47D [6]): Active
- inhibition [7]: inactive
- Activity [8]: Active
- inhibition (MDA-MB-231 [9]): Dose-dependent effect
- inhibition [10]: inactive
- Activity (T47D [11]): Active
- Activity [12]: Active
- Activity (MDA-MB-231 [13]): Active
- inhibition (T47D [14]): Active
- Activity (T47D [15]): 50%
- Activity (T47D [16]): Dose-dependent effect
- inhibition [17]: inactive
- Activity [18]: Active

SMILES: CC(C)=CC(=O)O[C@@H]1CC[C@]2(C)[C@H]3CC[C@]45C[C@]4(CC[C@@H]5[C@@H]4C[C@H]([C@@H]5OC5(C)C)OC4O)[C@]3(C)[C@H](O)C[C@H]2C1(C)C (stereo not given in full) [SKIMMIAREPIN C]
- inhibition (T47D [19]): inactive
- inhibition [20]: Active
- inhibition [21]: Active
- inhibition [22]: inactive
- inhibition (T47D [23]): inactive
- IC50 [24]: 5.6 µM
- inhibition (T47D [25]): Dose-dependent effect
- inhibition [26]: Active
- inhibition [27]: Active
- inhibition [28]: inactive
- inhibition (T47D [29]): inactive
- Activity (MDA-MB-231 [30]): inactive
- inhibition at 1 µM (T47D [31]): 75%
- IC50 [32]: 68 nM
- inhibition [33]: inactive
- Activity (PC-3): Active
- Ratio IC50 (T47D [34]): 80
- inhibition [35]: inactive
- inhibition (T47D [36]): Active
- Activity (T47D [37]): Active
- inhibition [38]: Active
- inhibition [39]: Active

From ChEMBL document CHEMBL1909531, “Mitochondrial respiration inhibitors suppress protein translation and hypoxic signaling via the hyperphosphorylation and inactivation of translation initiation factor eIF2α and elongation factor eEF2” (J Nat Prod, 2011)
